B1: tRNA (parent)
chain: GUUCCGUUGGCGUAAUGGUAACGCGUCUCCCUCCUAAGGAGAAGACUGCGGGUUCGAGUCCCGUACGGAACG

This sample holds only a part of the variants without activity.

The variants in this data set derive from B1. In words: yeast fitness relative to wild type (ratio to wild type); higher = fitter; tRNA-Arg(CCU), competitive growth, 37 C, YPD. The gist of the method: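 Gene amplicons from the start population and from each of six end populations were read by 100-nucleotide paired-end sequencing. Those end populations came from pooled Saccharomyces cerevisiae strains carrying tRNA-Arg(CCU) gene variants at the native locus, competed in YPD at 37°C for 24 hours. Fitness relative to wild type was worked out from changes in genotype frequencies. Genotypes needed ≥ 100 starting reads, and estimates < 0.5 were set to 0.5.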
As for A20U G38C A65G, the yeast fitness is at most 0.5.

A21C C33U C55A: the yeast fitness was determined as 0.533.

On to A20G C31U A42U C46U C66G, for which the yeast fitness was found to be 0.714.

A21C C22G G38C A57C: the yeast fitness was 0.524.

On to A20G C31G C60G, for which the yeast fitness was at most 0.5.

Regarding A20U U35C A36G C55G, the yeast fitness was determined as 0.578.

On to A20C G48C A57G G63A, for which the yeast fitness is at most 0.5.

Regarding A20C C31U A40G G52C A65G, the yeast fitness was 0.551.

As to A20G G25A C62U A65C, the yeast fitness is 0.813.

Turning to A21C C27U C49U G58C C61A A65U A69U, the yeast fitness was at most 0.5.

For the variant A20C G25A C31G C33U C34U G41C C60A C66U, the yeast fitness is at most 0.5.

For A20G C31U C46G, the yeast fitness amounted to 0.649.

As for A20G C27A A40G A45C, the yeast fitness was at most 0.5.

With A21G C31U C49U, the yeast fitness stood at 0.97.

Consider A20U U32C C55U, for which the yeast fitness is 0.55.

With A20G C29G G50A A70U, the yeast fitness was at most 0.5.

Consider A20U C22A C61A C62G G68A, for which the yeast fitness is at most 0.5.

Regarding A20G U28G C31U, the yeast fitness worked out at 0.588.

On to A20G A40C A42U A43C G48A A69C, for which the yeast fitness was at most 0.5.

Turning to A20U C31U C49U, the yeast fitness was 0.773.

In the case of A20U A21G C27G, the yeast fitness is at most 0.5.

With A21G A43U G58C C60A C66U, the yeast fitness is at most 0.5.

On to A20G G38C A45C G51A, for which the yeast fitness was at most 0.5.

In the case of A20U C27G C29A A65G, the yeast fitness was at most 0.5.

Regarding A21G C27G C60G A70C, the yeast fitness is at most 0.5.

Turning to A20G A21G C29G, the yeast fitness came out at 0.543.

With A20U C27G C29U, the yeast fitness is at most 0.5.

For A21C G38A G58C, the yeast fitness worked out at 0.503.

Regarding A20G C49U C61G, the yeast fitness turned out to be 0.617.

For A21C A69C, the yeast fitness is 0.809.

Turning to A20U C34U A42U, the yeast fitness is at most 0.5.

In the case of A20U C31U C66A, the yeast fitness was at most 0.5.

A20U G44U A57U G58A C66G: the yeast fitness was 0.518.

With A21G A36C, the yeast fitness amounted to 0.557.

Turning to A20G G25C C33G C60A, the yeast fitness was at most 0.5.

As to A20U U54C, the yeast fitness stood at 0.758.

Take A21C C60G C62G A70C: the yeast fitness was at most 0.5.

For the variant A20U U59A, the yeast fitness came to 0.847.

For the variant A20U U59G, the yeast fitness worked out at 0.728.

Regarding A20U C22G G23A A43U G50A, the yeast fitness is at most 0.5.

On to A20G G50A, for which the yeast fitness is 0.905.

For the variant A20C G68A, the yeast fitness was found to be 0.843.

Consider A20U U26C U47C, for which the yeast fitness stood at 0.534.

On to A20U C31G A40C, for which the yeast fitness was at most 0.5.

Turning to A20U C27G C29A G58A, the yeast fitness is at most 0.5.

For A21C A36U A37G A42C U64A, the yeast fitness is at most 0.5.

Turning to A20C U54G, the yeast fitness came to 0.539.

In the case of A20G C27U U28G, the yeast fitness was determined as 0.565.

Take A21G C33G G38A A69C: the yeast fitness was at most 0.5.

In the case of A20C U64A G67A, the yeast fitness is at most 0.5.

For the variant A21C C62U C66A, the yeast fitness is at most 0.5.

In the case of A20G C33A A36C U47A, the yeast fitness is at most 0.5.

Consider A21C U26A C27G, for which the yeast fitness was 0.581.

As for A21G A37G, the yeast fitness is 0.692.

Regarding A20U C62U A65C, the yeast fitness was 0.682.

For A20C G38A U53A, the yeast fitness was at most 0.5.

As for A20G G44A, the yeast fitness worked out at 0.962.

Turning to A20G C29G C49U G68A, the yeast fitness was at most 0.5.

Turning to A21C C24A U32A, the yeast fitness was at most 0.5.

Turning to A21C G41A G48C G51C G52C, the yeast fitness was at most 0.5.

In the case of A20U G23A C31U G39A, the yeast fitness was at most 0.5.

As for A20C C33U A37G A45U G48A G56C, the yeast fitness is at most 0.5.

In the case of A20G A36C C49G U54C, the yeast fitness was at most 0.5.

As for A20G G23A G38A, the yeast fitness was at most 0.5.

As to A20G A57C, the yeast fitness was determined as 0.642.

Regarding A20U C30U C34G U53C A57U G67C, the yeast fitness was at most 0.5.

Consider A20G C60U A69U, for which the yeast fitness came out at 0.592.

In the case of A20U A36U, the yeast fitness was determined as 0.639.

Consider A21C A40U A45G A65C, for which the yeast fitness was 0.547.

In the case of A20U C29A C30A, the yeast fitness was at most 0.5.

A20U G63A: the yeast fitness was 0.932.

As for A21C A45G, the yeast fitness is 0.918.

Turning to A20U C34A C66A, the yeast fitness is at most 0.5.

A21C C46G C49G G56A: the yeast fitness turned out to be 0.528.

Consider A20U U26A, for which the yeast fitness stood at 0.754.

For the variant A21C A43U G50A G52U A69C, the yeast fitness stood at 0.554.

As for A20U C60A, the yeast fitness came out at 0.609.

Turning to A20G C24U G56A C66G, the yeast fitness was at most 0.5.

As for A20G G23C A69C, the yeast fitness is at most 0.5.

For A20C C46G A70G, the yeast fitness came out at 0.668.

Turning to A20G A40U G52A C55A, the yeast fitness stood at 0.529.

With A20U C30A, the yeast fitness came to 0.795.

For A21G C30G A36G C46G A57U, the yeast fitness worked out at 0.551.

Take A20C C34A A37G C46A: the yeast fitness came to 0.541.

Regarding A21C A65C G67U, the yeast fitness is at most 0.5.

In the case of A20U G51A C61G, the yeast fitness is at most 0.5.

Turning to A20G G56A A57C, the yeast fitness is 0.574.

With A21C C33G C34G U54A, the yeast fitness was at most 0.5.

On to A21G A69U, for which the yeast fitness stood at 1.07.

Take A21C C29G G68C: the yeast fitness amounted to 0.557.

Turning to A21C A43G G48C, the yeast fitness is at most 0.5.

Consider A20U C30U C31G A43G G44A U47A C49G, for which the yeast fitness was 0.595.

As to A20G A40G G50C, the yeast fitness amounted to 0.574.

Turning to A20G A21U A70U, the yeast fitness is at most 0.5.

With A21C C29G C33A A42C C62A, the yeast fitness is 0.52.

As for A21C C22U G38C A40C C62A, the yeast fitness was 0.559.

As to A21C A36U, the yeast fitness was 0.54.

For the variant A20C U26G, the yeast fitness stood at 0.572.

Take A20G G67U A69C: the yeast fitness is at most 0.5.

As to A20C G39C, the yeast fitness came to 0.723.

For A20G A42C A45C, the yeast fitness was at most 0.5.

As for A20G C33U G39A A57G U59C, the yeast fitness worked out at 0.517.

For the variant A20U C30U A57G A65U, the yeast fitness is at most 0.5.

With A20G A65U G68C, the yeast fitness came to 0.556.

Regarding A20U U32A A65C, the yeast fitness was at most 0.5.

As to A20G C24U G25A U35A C60U A70G, the yeast fitness came out at 0.655.

With A21G A40G C49G U59G G67C, the yeast fitness is at most 0.5.

Turning to A20G C46G C49G, the yeast fitness came out at 0.565.

For A21C C24U U26A G38C C46G C62U A65C, the yeast fitness is at most 0.5.

Turning to A20U C29G A43U, the yeast fitness is 0.612.

Turning to A20U A37C G38C, the yeast fitness was at most 0.5.

Turning to A20C U54C C55U, the yeast fitness was at most 0.5.

Regarding A20G C46U A70U, the yeast fitness was found to be 0.878.

On to A20C G48C A70C, for which the yeast fitness amounted to 0.649.

On to A21C G23C G52C, for which the yeast fitness was at most 0.5.

With A21G C29U A37U G63C, the yeast fitness is at most 0.5.

Turning to A20C G68A A70C, the yeast fitness was determined as 0.522.

For the variant A20C U59C A69C, the yeast fitness is 0.705.

As for A20U C60G C61U, the yeast fitness is at most 0.5.

On to A21G C27U A69U, for which the yeast fitness came to 0.772.

In the case of A21C U47A C60U G67C, the yeast fitness is at most 0.5.

Turning to A20U C22U U47A, the yeast fitness was at most 0.5.

For the variant A20C G67U, the yeast fitness amounted to 0.754.

As for A20G U47C G50C, the yeast fitness was at most 0.5.

For the variant A20G A43U U64C, the yeast fitness is 0.704.

As to A20C U53A, the yeast fitness amounted to 0.767.

As to A20C C46A, the yeast fitness was determined as 1.04.

For the variant A20C G41C C66G, the yeast fitness was at most 0.5.

For A20G C27A C31A, the yeast fitness was at most 0.5.

For the variant A21G C30U G67A, the yeast fitness turned out to be 0.633.

Turning to A21C C34U A65G, the yeast fitness is 0.532.

Consider A20G C34G, for which the yeast fitness turned out to be 0.68.

Take A20G C34U: the yeast fitness worked out at 0.777.

On to A20G U28C C62A, for which the yeast fitness was at most 0.5.

For the variant A20C G41A G58U, the yeast fitness was 0.706.

As for A20C C61U A69U, the yeast fitness came to 0.61.

Regarding A21C U28C, the yeast fitness was 0.852.

Consider A20U U26C C62G, for which the yeast fitness is at most 0.5.

For A20U U28C G44A C46U G48A C49U C60G C62A C66G, the yeast fitness was at most 0.5.

Regarding A21G C24G A37U C66U, the yeast fitness is at most 0.5.

Take A20U C24A G51C: the yeast fitness is at most 0.5.

A21C C24A C33A G48C: the yeast fitness was 0.579.

In the case of A20U C31A G52A C66U, the yeast fitness stood at 0.527.

As for A20G U53C G56C, the yeast fitness was at most 0.5.

Take A21G C29U G38C: the yeast fitness was 0.814.

Regarding A21G C27G A42U, the yeast fitness was at most 0.5.

For the variant A20U A45U A69U, the yeast fitness came out at 0.726.

In the case of A21G C31G A65C, the yeast fitness is 0.674.

On to A21G C31G C33G, for which the yeast fitness is at most 0.5.

Regarding A20U C22G A40G G50C G51C G56A, the yeast fitness was at most 0.5.

With A20G A21U A42C, the yeast fitness worked out at 0.547.

Take A21C C30A A42C G48C C49U U54C: the yeast fitness stood at 0.598.

Take A21C C30G A69C: the yeast fitness came out at 0.542.

A20G C31U A57C U64A G68A: the yeast fitness is at most 0.5.

For the variant A21G A36G A42U, the yeast fitness was found to be 0.75.

For A20C C30A C33U C34U C49A C62G, the yeast fitness is at most 0.5.

Regarding A21C C61U A70U, the yeast fitness was found to be 0.623.

A20G C24A A42U: the yeast fitness stood at 0.546.

With A20U C29A, the yeast fitness was determined as 0.797.

In the case of A20G G38C C46U G63U, the yeast fitness is at most 0.5.

Take A20G C60U: the yeast fitness is 0.744.

As for A20U C60U A69U, the yeast fitness was 0.672.

A21C C22A U26C U35C: the yeast fitness was at most 0.5.

A21G A45C C49U C55U: the yeast fitness came to 0.531.

Consider A21C C30G, for which the yeast fitness is 0.6.

Turning to A20C C30G C33G, the yeast fitness is at most 0.5.

Regarding A20C C31A, the yeast fitness was determined as 0.79.

The values above are taken from the RNAGym collection of RNA variant scans (doi:10.1126/science.aae0568).
